Measurements: PubChem BioAssay AID504525 (Broad Institute, 2011)
Activity calls are given as the source filed them.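 How the source made its calls: active means fitted dose curve showing toxicity with half-maximal concentration at most ten times the top tested dose; inconclusive means flat curve with 30 to 70% toxicity, or poor fit; inactive means the rest.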

Experiment: cytotoxicity in NIH-3T3 mammalian cells, dose response, cytotoxicity control for antifungal drug resistance project, cell-based, fluconazole, powder samples, set 7 (AID 504525)
Details: NIH-3T3 viability with fluconazole, Alamar Blue, 48 h; series mostly up to 26 µM; activity change, negative = toxicity: at the top concentration
How it was run: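 Assay system: NIH 3T3 fibroblasts; Amount: 6,000 cells/well; Buffer or medium: Optimem growth medium with 2.5% fetal bovine serum; Reagent: fluconazole co-treatment at 8 µg/mL final; Doses: test compound dose series, top final amount 26 µM; Times: 48 h compound exposure at 37 °C; Technique: Alamar Blue fluorescence, Ex 544/Em 590 nm.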

SMILES	activity change, negative = toxicity
CN1CCN(C(=O)Cn2c3ccccc3c3nc4n(c(=O)c32)CCS4)CC1	-2.12% (inactive)
c1ccc(-c2nn(Cc3nnco3)c3ccccc23)cc1	16.2% (inactive)
COC(=O)Cn1nc(C2CCCCC2)c2ccccc21	22.7% (inactive)
COC(=O)Cn1nc(-c2ccccc2)c2cccnc21	22.7% (inactive)
COC(=O)Cn1nc(-c2cnco2)c2ccccc21	-21.2% (inactive)
COC(=O)Cn1nc(C2CC2)c2ccccc21	54.8% (inactive)
O=C(Cn1c2ccccc2c2nc3n(c(=O)c21)CCS3)N1CCC(F)(F)CC1	3.61% (inactive)
COC(=O)Cn1nc(-c2cccnc2)c2ccccc21	47.9% (inactive)
COC(=O)Cn1nc(-c2cccc(F)c2)c2ccccc21	17.8% (inactive)
O=C(Cn1c2ccccc2c2nc3n(c(=O)c21)CCS3)N1CCC(F)(F)C1	5.93% (inactive)
CC1(O)CN(C(=O)Cn2c3ccccc3c3nc4n(c(=O)c32)CCS4)C1	7.45% (inactive)
COC(=O)Cn1c2ccc(F)cc2c2nc3n(c(=O)c21)CCS3	15.6% (inactive)
O=C(Cn1c2ccc(F)cc2c2nc3n(c(=O)c21)CCS3)N1CCC(F)(F)CC1	19.8% (inactive)
CC1CCN(CCn2c3ccccc3c3nc4n(c(=O)c32)CCS4)CC1	30.3% (inactive)
COC(=O)Cn1nc(-c2cscn2)c2ccccc21	24.5% (inactive)
COC(=O)n1nc(-c2ccccc2)c2ccccc21	-1.06% (inactive)
O=C(Cn1c2ccc(F)cc2c2nc3n(c(=O)c21)CCS3)N1CC=CC1	24.5% (inactive)
COC(=O)Cn1nc(-c2cccc(C)c2)c2ccccc21	48.8% (inactive)
CCc1nn(CC(=O)OC)c2ccccc12	-12.6% (inactive)
COC(=O)Cn1nc(-c2cccc(OC)c2)c2ccccc21	4.19% (inactive)
O=C(Cn1c2ccc(F)cc2c2nc3n(c(=O)c21)CCS3)N1CCC(F)(F)C1	22% (inactive)
O=C(O)Cn1c2ccccc2c2nc3n(c(=O)c21)CCS3	15.2% (inactive)
O=C(O)Cn1c2ccc(F)cc2c2nc3n(c(=O)c21)CCS3	-5.43% (inactive)
COC(=O)Cn1nc(C(C)(C)C)c2ccccc21	73.8% (inactive)
O=C(Cn1c2ccccc2c2nc3n(c(=O)c21)CCS3)N1CC=CC1	-4.86% (inactive)
